Positions count from the first letter of the chain named. Read-outs that look alike come from different tables or passages of the source.
Experiments:
SETD8 [1] = details: cited from earlier work
SETD8 [2] = biological target: T1, SETD8 (Homo sapiens, UniProt Q9NQR1); test: SETD8 scintillation proximity assay; assay type: biochemical
T1 sequence (Q9NQR1 232-393): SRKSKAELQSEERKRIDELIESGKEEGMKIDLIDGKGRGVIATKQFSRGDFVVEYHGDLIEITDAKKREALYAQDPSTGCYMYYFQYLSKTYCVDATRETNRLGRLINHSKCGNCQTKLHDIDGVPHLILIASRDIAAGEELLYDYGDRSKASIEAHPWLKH

SETD8 [3] = biological target: T1, SETD8; test: Mass spectrometry of covalent modification, wild-type SETD8; assay type: binding; details: for covalent adduct formation by MS: purified SETD8 with full SET domain, 3 hours incubation
In short: (§1)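 Catalytic domain of SETD8 (wild type, C311S or C343S; the C311S protein carried a His tag) at 7 μM was incubated with 20–200 μM test compound in water for over 3 h. Samples were analysed by electrospray LC/MS time-of-flight to detect covalent adducts. Masses of each protein without compound were recorded as controls.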

C311S mutant of SETD8 = biological target: T2, C311S mutant of SETD8 (Homo sapiens, UniProt Q9NQR1, C311S); test: Mass spectrometry of covalent modification, SETD8 C311S mutant; assay type: binding
T2 sequence (Q9NQR1 232-393 C311S): T1 sequence (Q9NQR1 232-393) with C80S
In short: as §1

C343S mutant of SETD8 = biological target: T3, C343S mutant of SETD8 (Homo sapiens, UniProt Q9NQR1, C343S); test: Mass spectrometry of covalent modification, SETD8 C343S mutant; assay type: binding
T3 sequence (Q9NQR1 232-393 C343S): T1 sequence (Q9NQR1 232-393) with C112S
In short: as §1

PRC2 = PRC2 (Homo sapiens, UniProt Q15910); test: Mass spectrometry of covalent labeling, PRC2; assay type: binding
SMYD2 = SMYD2 (Homo sapiens, UniProt Q9NRG4); test: Mass spectrometry of covalent labeling, SMYD2; assay type: binding
SMYD3 = biological target: T4, SMYD3 (Homo sapiens, UniProt Q9H7B4); test: Mass spectrometry of covalent labeling, SMYD3; assay type: binding
T4 sequence (Q9H7B4 1-428): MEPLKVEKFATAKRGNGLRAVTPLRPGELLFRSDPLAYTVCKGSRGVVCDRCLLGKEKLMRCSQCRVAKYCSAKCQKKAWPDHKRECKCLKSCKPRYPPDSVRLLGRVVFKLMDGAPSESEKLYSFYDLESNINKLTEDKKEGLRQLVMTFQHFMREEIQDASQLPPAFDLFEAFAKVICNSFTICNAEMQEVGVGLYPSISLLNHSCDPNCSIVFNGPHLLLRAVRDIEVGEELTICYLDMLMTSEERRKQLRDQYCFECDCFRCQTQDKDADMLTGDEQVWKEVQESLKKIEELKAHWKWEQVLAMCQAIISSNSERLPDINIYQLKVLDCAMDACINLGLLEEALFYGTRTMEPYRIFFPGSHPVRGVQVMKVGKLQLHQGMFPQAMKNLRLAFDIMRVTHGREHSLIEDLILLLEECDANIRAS

[4] = tested on: 28 other methyltransferases; test: Methyltransferase selectivity assays; assay type: biochemical
[5] = tested on: H4K20me mark in HeLa cells; test: H4K20me mark in HeLa cells; assay type: cell-based; details: up to 10μM
SETD8 [6] = biological target: T1, SETD8; test: Residual enzymatic activity of the purified 3-SETD8 adduct; assay type: biochemical; details: purified monomer and dimer of 3-SETD8 adduct
In short: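 SETD8 was incubated with the covalent test compound until adduct formation was complete by MS. The adduct was purified by gel filtration, giving monomer and dimer forms that interconvert. Each form was then tested in the enzymatic assay and compared with wild-type SETD8.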

Sequence of PRC2 (Q15910 whole entry): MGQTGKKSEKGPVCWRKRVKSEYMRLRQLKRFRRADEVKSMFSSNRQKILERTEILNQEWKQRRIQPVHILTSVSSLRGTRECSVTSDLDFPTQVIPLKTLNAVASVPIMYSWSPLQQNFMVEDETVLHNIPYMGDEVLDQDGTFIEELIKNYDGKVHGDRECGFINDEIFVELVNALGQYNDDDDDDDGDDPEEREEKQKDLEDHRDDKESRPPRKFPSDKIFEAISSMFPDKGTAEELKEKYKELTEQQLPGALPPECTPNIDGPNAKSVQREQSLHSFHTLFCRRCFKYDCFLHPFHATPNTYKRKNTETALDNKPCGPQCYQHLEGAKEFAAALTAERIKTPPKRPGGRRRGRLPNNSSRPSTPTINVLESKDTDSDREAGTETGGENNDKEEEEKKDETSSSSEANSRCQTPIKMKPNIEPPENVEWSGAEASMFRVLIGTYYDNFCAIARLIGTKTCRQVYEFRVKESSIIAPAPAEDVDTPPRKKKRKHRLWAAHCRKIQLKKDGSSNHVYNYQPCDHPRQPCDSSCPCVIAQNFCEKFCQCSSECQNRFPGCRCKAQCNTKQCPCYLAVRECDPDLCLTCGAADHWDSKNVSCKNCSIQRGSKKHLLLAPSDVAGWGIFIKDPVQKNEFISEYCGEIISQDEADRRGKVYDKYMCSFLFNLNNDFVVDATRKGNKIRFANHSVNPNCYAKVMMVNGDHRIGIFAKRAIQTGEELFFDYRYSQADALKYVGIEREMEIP
Sequence of PRC2 (O75530 whole entry partner): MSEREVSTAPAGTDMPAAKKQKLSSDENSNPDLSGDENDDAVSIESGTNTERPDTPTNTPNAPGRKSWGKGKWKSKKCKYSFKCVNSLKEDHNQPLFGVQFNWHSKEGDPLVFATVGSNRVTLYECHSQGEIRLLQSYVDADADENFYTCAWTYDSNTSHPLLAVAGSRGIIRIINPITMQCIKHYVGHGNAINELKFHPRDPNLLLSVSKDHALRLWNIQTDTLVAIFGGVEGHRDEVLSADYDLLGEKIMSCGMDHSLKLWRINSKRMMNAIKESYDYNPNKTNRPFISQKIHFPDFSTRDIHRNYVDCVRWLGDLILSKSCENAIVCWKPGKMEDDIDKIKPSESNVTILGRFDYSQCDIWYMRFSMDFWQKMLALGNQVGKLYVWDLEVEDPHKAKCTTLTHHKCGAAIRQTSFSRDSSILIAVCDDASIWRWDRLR
Sequence of PRC2 (Q15022 whole entry partner): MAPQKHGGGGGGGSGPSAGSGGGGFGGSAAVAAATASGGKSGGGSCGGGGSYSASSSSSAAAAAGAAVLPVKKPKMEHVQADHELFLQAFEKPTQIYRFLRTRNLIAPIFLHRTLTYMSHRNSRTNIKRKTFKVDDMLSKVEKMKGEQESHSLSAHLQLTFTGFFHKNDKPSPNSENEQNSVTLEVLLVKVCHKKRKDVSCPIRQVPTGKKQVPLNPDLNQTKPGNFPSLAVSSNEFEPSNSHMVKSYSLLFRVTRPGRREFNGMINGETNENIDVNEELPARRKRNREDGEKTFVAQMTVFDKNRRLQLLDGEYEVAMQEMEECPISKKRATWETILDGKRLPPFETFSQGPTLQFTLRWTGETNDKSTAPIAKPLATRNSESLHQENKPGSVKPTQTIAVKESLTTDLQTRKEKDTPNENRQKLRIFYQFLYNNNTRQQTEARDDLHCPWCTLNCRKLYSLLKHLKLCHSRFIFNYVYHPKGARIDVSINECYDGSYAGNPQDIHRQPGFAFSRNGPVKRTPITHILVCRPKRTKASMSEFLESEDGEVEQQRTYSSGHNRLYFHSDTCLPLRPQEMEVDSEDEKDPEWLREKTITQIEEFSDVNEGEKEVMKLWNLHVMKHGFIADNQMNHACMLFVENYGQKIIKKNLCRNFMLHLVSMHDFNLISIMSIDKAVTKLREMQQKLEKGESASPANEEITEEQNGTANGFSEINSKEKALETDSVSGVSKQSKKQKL
Sequence of SMYD2 (Q9NRG4 whole entry, species assumed): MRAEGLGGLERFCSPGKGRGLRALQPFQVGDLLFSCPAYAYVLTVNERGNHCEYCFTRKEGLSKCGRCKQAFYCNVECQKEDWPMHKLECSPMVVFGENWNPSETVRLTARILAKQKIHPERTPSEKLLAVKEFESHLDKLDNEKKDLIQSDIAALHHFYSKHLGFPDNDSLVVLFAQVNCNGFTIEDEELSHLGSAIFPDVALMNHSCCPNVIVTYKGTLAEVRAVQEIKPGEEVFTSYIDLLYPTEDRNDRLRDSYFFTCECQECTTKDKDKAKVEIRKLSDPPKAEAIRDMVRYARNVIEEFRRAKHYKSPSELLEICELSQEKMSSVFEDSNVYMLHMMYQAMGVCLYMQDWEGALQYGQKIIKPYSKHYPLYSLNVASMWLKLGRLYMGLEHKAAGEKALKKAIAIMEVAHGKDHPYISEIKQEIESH

Row | activity in the SETD8 biochemical assay (SETD8 [2]) | Hillslope (SETD8 [2]; incubation with SETD8 for 1 or 5 hours, both incubation times) | covalent modification of SETD8 in presence of glutathione (SETD8 [3]; 5 mM glutathione (GSH)) | covalent adduct formation by MS (C311S mutant of SETD8) | covalent adduct formation by MS (C343S mutant of SETD8) | labeling by MS analysis (PRC2) | labeling by MS analysis (SMYD2) | labeling by MS analysis (SMYD3) | enzymatic activity retained by adduct relative to wild-type SETD8 (SETD8 [6]) | Compound | mechanism of action (SETD8 [1]) | IC50 (SETD8 [1]; read-out: potency in vitro) [µM] | covalent adduct formation by MS (SETD8 [3]) | selectivity for SETD8 over other methyltransferases [4] | selectivity for SETD8 over other methyltransferases ([4]; listed as MS453) | reduction in the H4K20me mark [5]
1 | – | – | – | – | – | – | – | – | – | nauhoic acid A | SAM-competitive | 6.5 | – | – | – | –
2 | inactive | – | – | – | – | – | – | – | – | C=CC(=O)NCCCN(C)c1nc(N2CCCC2)nc2cc(OC)c(OC)cc12 [compound 4, N-(3-((6,7-Dimethoxy-2-(pyrrolidin-1-yl)quinazolin-4-yl)(methyl)amino)propyl)acrylamide] | – | – | did not covalently modify SETD8 | – | – | –
3 | – | 1.2 | not affected | did not form an adduct | formed a single-modified adduct | no labeling | no labeling | no labeling | about 10% | C=CC(=O)NCCCNc1nc(N2CCCC2)nc2cc(OC)c(OC)cc12 [compound 3, N-(3-((6,7-Dimethoxy-2-(pyrrolidin-1-yl)quinazolin-4-yl)amino)propyl)acrylamide] | – | – | efficiently forms a single-modified covalent adduct | selective for SETD8 over 30 other methyltransferases | selective for SETD8 against 28 other methyltransferases | did not observe significant reduction
